# Reference: ChEMBL document CHEMBL3627671, “Novel derivatives of nitro-substituted salicylic acids: Synthesis, antimicrobial activity and cytotoxicity” (Bioorg Med Chem, 2015)
# Key:
# Assay type in all cases: functional
# [1] = system: Mycobacterium tuberculosis; experiment: Antimycobacterial activity against Mycobacterium tuberculosis H37Rv 331/88 after 14 days; conditions: H37Rv 331/88, 336 h
# [2] = system: Mycobacterium tuberculosis; experiment: Antimycobacterial activity against Mycobacterium tuberculosis H37Rv 331/88 after 21 days; conditions: H37Rv 331/88, 504 h
# [3] = system: Mycobacterium avium; experiment: Antimycobacterial activity against Mycobacterium avium 330/80 after 14 days; conditions: 330/80, 336 h
# [4] = system: Mycobacterium avium; experiment: Antimycobacterial activity against Mycobacterium avium 330/80 after 21 days; conditions: 330/80, 504 h
# [5] = system: Mycobacterium kansasii; experiment: Antimycobacterial activity against Mycobacterium kansasii 235/80 after 7 days; conditions: 235/80, 168 h
# How it was run: (§1)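 Šula's semisynthetic medium micromethod at 37 °C, read after 7, 14 and 21 days. The 1.0 McFarland suspension was diluted 10^-4. MIC determined. 6509/96 is a clinical isolate.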
# [6] = system: Mycobacterium kansasii; experiment: Antimycobacterial activity against Mycobacterium kansasii 235/80 after 14 days; conditions: 235/80, 336 h; how it was run: as §1
# [7] = system: Mycobacterium kansasii; experiment: Antimycobacterial activity against Mycobacterium kansasii 235/80 after 21 days; conditions: 235/80, 504 h; how it was run: as §1
# [8] = system: Mycobacterium kansasii; experiment: Antimycobacterial activity against Mycobacterium kansasii 6509/96 after 7 days; conditions: 6509/96, 168 h; how it was run: as §1
# [9] = system: Mycobacterium kansasii; experiment: Antimycobacterial activity against Mycobacterium kansasii 6509/96 after 14 days; conditions: 6509/96, 336 h; how it was run: as §1
# [10] = system: Mycobacterium kansasii; experiment: Antimycobacterial activity against Mycobacterium kansasii 6509/96 after 21 days; conditions: 6509/96, 504 h; how it was run: as §1
# [11] = system: Staphylococcus aureus; experiment: Antibacterial activity against Staphylococcus aureus CCM 4516/08 after 24 hrs by microdilution broth method; conditions: CCM 4516/08, 24 h
# [12] = system: Staphylococcus aureus; experiment: Antibacterial activity against Staphylococcus aureus CCM 4516/08 after 48 hrs by microdilution broth method; conditions: CCM 4516/08, 48 h
# [13] = system: Staphylococcus aureus; experiment: Antibacterial activity against methicillin-resistant Staphylococcus aureus H 5996/08 after 24 hrs by microdilution broth method; conditions: H 5996/08, 24 h
# [14] = system: Staphylococcus aureus; experiment: Antibacterial activity against methicillin-resistant Staphylococcus aureus H 5996/08 after 48 hrs by microdilution broth method; conditions: H 5996/08, 48 h
# [15] = system: Staphylococcus epidermidis; experiment: Antibacterial activity against Staphylococcus epidermidis H 6966/08 after 24 hrs by microdilution broth method; conditions: H 6966/08, 24 h
# How it was run: (§2)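 Mueller-Hinton broth microdilution (modified M07-A07), pH 7.4 (±0.2). Compounds dissolved in DMSO, tested at final 500 to 0.49 µmol/L. Inoculum in sterile water matched to 0.5 McFarland. Incubated in the dark, humid atmosphere, 35 °C, read at 24 and 48 h visually and at 540 nm. MIC taken as ≥95% growth reduction (IC95) versus control.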
# [16] = system: Staphylococcus epidermidis; experiment: Antibacterial activity against Staphylococcus epidermidis H 6966/08 after 48 hrs by microdilution broth method; conditions: H 6966/08, 48 h; how it was run: as §2
# [17] = system: Enterococcus sp.; experiment: Antibacterial activity against Enterococcus sp. J 14365/08 after 24 hrs by microdilution broth method; conditions: J 14365/08, 24 h; how it was run: as §2
# [18] = system: Enterococcus sp.; experiment: Antibacterial activity against Enterococcus sp. J 14365/08 after 48 hrs by microdilution broth method; conditions: J 14365/08, 48 h; how it was run: as §2
# [19] = system: Escherichia coli; experiment: Antibacterial activity against Escherichia coli CCM4517 after 24 hrs by microdilution broth method; conditions: CCM4517, 24 h; how it was run: as §2
# [20] = system: Escherichia coli; experiment: Antibacterial activity against Escherichia coli CCM4517 after 48 hrs by microdilution broth method; conditions: CCM4517, 48 h; how it was run: as §2
# [21] = system: Klebsiella pneumoniae; experiment: Antibacterial activity against Klebsiella pneumoniae D 11750/08 after 24 hrs by microdilution broth method; conditions: D 11750/08, 24 h; how it was run: as §2
# [22] = system: Klebsiella pneumoniae; experiment: Antibacterial activity against Klebsiella pneumoniae D 11750/08 after 48 hrs by microdilution broth method; conditions: D 11750/08, 48 h; how it was run: as §2
# [23] = system: Klebsiella pneumoniae; experiment: Antibacterial activity against ESBL-positive Klebsiella pneumoniae J 14368/08 after 24 hrs by microdilution broth method; conditions: J 14368/08, 24 h; how it was run: as §2
# [24] = system: Klebsiella pneumoniae; experiment: Antibacterial activity against ESBL-positive Klebsiella pneumoniae J 14368/08 after 48 hrs by microdilution broth method; conditions: J 14368/08, 48 h; how it was run: as §2
# [25] = system: Pseudomonas aeruginosa; experiment: Antibacterial activity against Pseudomonas aeruginosa CCM 1961 after 24 hrs by microdilution broth method; conditions: CCM 1961, 24 h; how it was run: as §2
# [26] = system: Pseudomonas aeruginosa; experiment: Antibacterial activity against Pseudomonas aeruginosa CCM 1961 after 48 hrs by microdilution broth method; conditions: CCM 1961, 48 h; how it was run: as §2
# [27] = system: Candida albicans; experiment: Antifungal activity against Candida albicans ATCC 44859 after 24 hrs by microdilution broth method; conditions: ATCC 44859, 24 h
# How it was run: (§3)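 CLSI M27-A3 broth microdilution in RPMI 1640 with glutamine, buffered to pH 7.0 with MOPS; DMSO diluent. Yeast inoculum 5 × 10^3 ± 0.2 CFU/mL. Moulds grown on Sabouraud agar 3–10 days before spore harvest, final inoculum 0.5-5 × 10^4 CFU/mL, checked in a Bürker chamber. Incubated dark, humid, 35 °C, read at 24 and 48 h visually and at 540 nm. MIC taken as ≥80% (yeasts) or ≥50% (filamentous) growth reduction versus control.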
# [28] = system: Candida albicans; experiment: Antifungal activity against Candida albicans ATCC 44859 after 48 hrs by microdilution broth method; conditions: ATCC 44859, 48 h; how it was run: as §3
# [29] = system: Candida tropicalis; experiment: Antifungal activity against Candida tropicalis 156 after 24 hrs by microdilution broth method; conditions: Candida tropicalis, 156, 24 h; how it was run: as §3
# [30] = system: Candida tropicalis; experiment: Antifungal activity against Candida tropicalis 156 after 48 hrs by microdilution broth method; conditions: Candida tropicalis, 156, 48 h; how it was run: as §3
# [31] = system: Pichia kudriavzevii; experiment: Antifungal activity against Candida krusei E28 after 24 hrs by microdilution broth method; conditions: E28, 24 h; how it was run: as §3
# [32] = system: Pichia kudriavzevii; experiment: Antifungal activity against Candida krusei E28 after 48 hrs by microdilution broth method; conditions: E28, 48 h; how it was run: as §3
# [33] = system: Nakaseomyces glabratus; experiment: Antifungal activity against Candida glabrata 20/I after 24 hrs by microdilution broth method; how it was run: as §3
# [34] = system: Nakaseomyces glabratus; experiment: Antifungal activity against Candida glabrata 20/I after 48 hrs by microdilution broth method; how it was run: as §3
# [35] = system: Trichosporon asahii; experiment: Antifungal activity against Trichosporon asahii 1188 after 24 hrs by microdilution broth method; conditions: Trichosporon asahii, 1188, 24 h; how it was run: as §3
# [36] = system: Trichosporon asahii; experiment: Antifungal activity against Trichosporon asahii 1188 after 48 hrs by microdilution broth method; conditions: Trichosporon asahii, 1188, 48 h; how it was run: as §3
# [37] = system: Aspergillus fumigatus; experiment: Antifungal activity against Aspergillus fumigatus 231 after 24 hrs by microdilution broth method; conditions: Aspergillus fumigatus, 231, 24 h; how it was run: as §3
# [38] = system: Aspergillus fumigatus; experiment: Antifungal activity against Aspergillus fumigatus 231 after 48 hrs by microdilution broth method; conditions: Aspergillus fumigatus, 231, 48 h; how it was run: as §3
# [39] = system: Lichtheimia corymbifera; experiment: Antifungal activity against Absidia corymbifera 272 after 24 hrs by microdilution broth method; conditions: Lichtheimia corymbifera, 272, 24 h; how it was run: as §3
# [40] = system: Lichtheimia corymbifera; experiment: Antifungal activity against Absidia corymbifera 272 after 48 hrs by microdilution broth method; conditions: Lichtheimia corymbifera, 272, 48 h; how it was run: as §3
# [41] = system: Trichophyton mentagrophytes; experiment: Antifungal activity against Trichophyton mentagrophytes 445 after 24 hrs by microdilution broth method; conditions: Trichophyton mentagrophytes, 445, 24 h
# [42] = system: Trichophyton mentagrophytes; experiment: Antifungal activity against Trichophyton mentagrophytes 445 after 48 hrs by microdilution broth method; conditions: Trichophyton mentagrophytes, 445, 48 h
compound,measurement,setting,value
O=C(Nc1cccc(Br)c1)c1cc([N+](=O)[O-])ccc1O,MIC,[1],16 µM
same,MIC,[2],16 µM
same,MIC,[3],125 µM
same,MIC,[4],250 µM
same,MIC,[5],32 µM
same,MIC,[6],62.5 µM
same,MIC,[7],62.5 µM
same,MIC,[8],32 µM
same,MIC,[9],62.5 µM
same,MIC,[10],62.5 µM
same,MIC,[11],31.2 µM
same,MIC,[12],62.5 µM
same,MIC,[13],31.2 µM
same,MIC,[14],62.5 µM
same,MIC,[15],31.2 µM
same,MIC,[16],250 µM
same,MIC,[17],500 µM
same,MIC,[18],> 500 µM
same,MIC,[19],> 500 µM
same,MIC,[20],> 500 µM
same,MIC,[21],> 500 µM
same,MIC,[22],> 500 µM
same,MIC,[23],> 500 µM
same,MIC,[24],> 500 µM
same,MIC,[25],> 500 µM
same,MIC,[26],> 500 µM
same,MIC,[27],> 500 µM
same,MIC,[28],> 500 µM
same,MIC,[29],> 500 µM
same,MIC,[30],> 500 µM
same,MIC,[31],500 µM
same,MIC,[32],> 500 µM
same,MIC,[33],> 500 µM
same,MIC,[34],> 500 µM
same,MIC,[35],500 µM
same,MIC,[36],500 µM
same,MIC,[37],500 µM
same,MIC,[38],500 µM
same,MIC,[39],500 µM
same,MIC,[40],500 µM
same,MIC,[41],250 µM
same,MIC,[42],250 µM
O=C(Nc1cccc(F)c1)c1ccc([N+](=O)[O-])cc1O,MIC,[1],16 µM
same,MIC,[2],16 µM
same,MIC,[3],62.5 µM
same,MIC,[4],125 µM
same,MIC,[5],16 µM
same,MIC,[6],16 µM
same,MIC,[7],32 µM
same,MIC,[8],16 µM
same,MIC,[9],32 µM
same,MIC,[10],32 µM
same,MIC,[11],15.6 µM
same,MIC,[12],31.2 µM
same,MIC,[13],15.6 µM
same,MIC,[14],31.2 µM
same,MIC,[15],15.6 µM
same,MIC,[16],31.2 µM
same,MIC,[17],500 µM
same,MIC,[18],> 500 µM
same,MIC,[19],250 µM
same,MIC,[20],250 µM
same,MIC,[21],500 µM
same,MIC,[22],> 500 µM
same,MIC,[23],500 µM
same,MIC,[24],500 µM
same,MIC,[25],> 500 µM
same,MIC,[26],> 500 µM
same,MIC,[27],250 µM
same,MIC,[28],500 µM
same,MIC,[29],250 µM
same,MIC,[30],500 µM
same,MIC,[31],62.5 µM
same,MIC,[32],62.5 µM
same,MIC,[33],> 500 µM
same,MIC,[34],> 500 µM
same,MIC,[35],250 µM
same,MIC,[36],250 µM
same,MIC,[37],250 µM
same,MIC,[38],250 µM
same,MIC,[39],250 µM
same,MIC,[40],250 µM
same,MIC,[41],500 µM
same,MIC,[42],500 µM
